# Screens: PubChem BioAssay, The Scripps Research Institute Molecular Screening Center
# Compounds with a hit are over-represented: about 3.6% of the library has one in this group of screens.
# PAFAH1B3 inh = PAFAH1B3 enzyme inhibitors, primary screen, biochemical, fluorescence polarization, human. Platelet-activating factor acetylhydrolase IB subunit alpha1 (Homo sapiens), Q15102. recombinant PAFAH1B3, FP-rhodamine probe. inhibition, % at 3.39 µM. 0.28% of 340,000 active. AID 492972, 2010;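 active = inhibition above the screen-wide average of all tested compounds plus 3 SD, cut at about 25% in these data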;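 note: 0% = enzyme with DMSO only and 100% = wells lacking PAFAH1B3 protein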
# Target sequence (Q15102 whole entry, looked up): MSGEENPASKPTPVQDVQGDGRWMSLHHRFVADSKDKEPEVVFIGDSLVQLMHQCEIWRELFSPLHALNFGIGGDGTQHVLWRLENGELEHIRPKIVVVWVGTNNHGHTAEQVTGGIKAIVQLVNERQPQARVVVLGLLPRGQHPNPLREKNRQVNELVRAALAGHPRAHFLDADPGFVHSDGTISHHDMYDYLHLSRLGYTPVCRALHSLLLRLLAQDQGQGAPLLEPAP
# pPAFAH inh = pPAFAH enzyme inhibitors, primary screen, biochemical, fluorescence polarization, human; Platelet-activating factor acetylhydrolase (Homo sapiens), Q13093; recombinant pPAFAH, FP-rhodamine probe fluorescence polarization; inhibition, % at 3.39 µM; 1.5% of 330,000 active; AID 463082, 2010;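 active = inhibition above the mean inhibition across the screen plus 3 SD, cut at about 25% in these data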;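 note: inhibitors block binding of the rhodamine activity-based probe so polarization drops; 0% = enzyme with DMSO and 100% = wells lacking pPAFAH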
# IMP-1 inh = IMP-1 metallo-beta-lactamase inhibitors, primary screen, biochemical, epi-absorbance readout, Pseudomonas aeruginosa enzyme; purified IMP-1, nitrocefin hydrolysis, epi-absorbance fluorescence; AID 1556, 2009; metallo-beta-lactamase IMP-1 (Pseudomonas aeruginosa); inhibition, % at 5.6 µM; 0.45% of 290,000 active;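 active = inhibition above the mean plus 3 SD of all compounds in the same screening run, cut at about 4.5% in these data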;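 note: 0% = IMP-1 with DMSO and 100% = DMSO wells lacking enzyme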
#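 System – purified recombinant IMP-1 beta-lactamase · Input – IMP-1 dispensed at 0.2 nM · Timing – 15 min preincubation plus 25 min reaction at 25 °C · Signal – Epi-absorbance fluorescence, 480 nm excitation, 530 nm emission · Measure – percent IMP-1 inhibition derived from blank-referenced optical density · Controls – Enzyme-plus-DMSO low control, enzyme-free DMSO high control · Replication – singlicate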
# PAFAH1B2 FP inh = PAFAH1B2 enzyme inhibitors, primary screen, biochemical, fluorescence polarization, human; Platelet-activating factor acetylhydrolase IB subunit alpha2 (Homo sapiens), P68402; recombinant PAFAH1B2, FP-rhodamine activity probe; inhibition, % at 3.39 µM; 1.2% of 340,000 active; AID 492953, 2010;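 active = inhibition above the mean of all tested compounds plus 3 SD, cut at about 24% in these data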;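 note: 0% = enzyme with DMSO and 100% = wells lacking PAFAH1B2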
# Target sequence (P68402 whole entry, looked up): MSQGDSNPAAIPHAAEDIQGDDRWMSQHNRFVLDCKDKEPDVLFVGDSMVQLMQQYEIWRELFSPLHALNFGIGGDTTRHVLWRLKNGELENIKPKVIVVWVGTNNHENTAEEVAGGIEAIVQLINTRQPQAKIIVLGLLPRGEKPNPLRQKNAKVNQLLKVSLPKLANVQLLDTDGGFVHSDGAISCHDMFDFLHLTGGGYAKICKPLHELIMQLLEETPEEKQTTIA
# VIM-2 inh = VIM-2 metallo-beta-lactamase inhibitors, primary screen, biochemical, epi-absorbance readout, Pseudomonas aeruginosa enzyme; purified VIM-2, nitrocefin hydrolysis, epi-absorbance fluorescence; 0.89% of 290,000 active; inhibition, % at 5.6 µM;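 active = inhibition above the mean of all tested compounds plus 3 SD, cutoff set per screening run, cut at about 7.5% in these data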;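 note: red hydrolysis product quenches plate fluorescence so inhibitors raise well fluorescence; 0% = enzyme with DMSO and 100% = DMSO without enzyme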
# PAFAH2 inh = PAFAH2 enzyme inhibitors, primary screen, biochemical, fluorescence polarization, human; Platelet-activating factor acetylhydrolase 2, cytoplasmic (Homo sapiens), Q99487; AID 492956, 2010; 0.99% of 340,000 active; recombinant PAFAH2, FP-rhodamine activity probe; inhibition, % at 3.39 µM;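 active = inhibition above the mean over all tested compounds plus 3 SD, cut at about 30% in these data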;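 note: inhibitors block probe labeling of enzyme so polarization drops; 0% = enzyme with DMSO and 100% = wells lacking PAFAH2 protein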
# * = called active by the depositor; x = no result shown; + = active, no number.
SMILES,PAFAH1B3 inh,pPAFAH inh,IMP-1 inh,PAFAH1B2 FP inh,VIM-2 inh,PAFAH2 inh
CC(/C=N/n1c(COc2ccccc2)n[nH]c1=S)=C\c1ccco1,-1.1,9.7,-2.4,8.0,-1.7,-1.9
COc1ccc(CNC(=O)C(OC(C)=O)c2ccccn2)cc1 (configuration not stated),6.2,-5.2,5.8*,2.9,-1.2,5.6
O=C(CN1CCc2ccccc2C1)Nc1ccc(OC(F)(F)F)cc1,-1.0,-3.1,-2.7,2.4,-1.5,-7.7
CN(Cc1ccccc1)C(=O)COc1cc(=O)n(C)c2ccccc12,-8.6,31.8*,-3.4,8.8,-1.8,-9.2
O=S(=O)(/N=C(/NS(=O)(=O)c1ccccc1)c1ccccc1)c1ccccc1,3.6,1.4,-1.6,27.6*,-2.6,1.0
COc1ccc(C)c2sc(N(CCCN(C)C)C(=O)c3ccc4c(c3)OCCO4)nc12,6.4,6.8,x,1.3,x,-0.5
CCc1n[nH]c(=S)n1/N=C/c1cc(OC)cc([N+](=O)[O-])c1O,-2.3,10.1,4.6*,-0.3,-0.8,24.8
NNC(=O)c1ccc(COc2ccc(Br)cc2)o1,-1.4,0.9,-1.9,25.4*,1.1,0.7
O=C(O)c1ccc2c(c1)C(=O)/C(=C/c1ccccc1)C2=O,39.3*,27.4*,0.5,20.8,-1.5,12.8
Cc1ccc(NCc2ccccc2OCc2ccccc2F)cc1,-4.0,7.2,0.1,4.2,-2.7,0.7
Nc1c(C(=O)NCc2ccco2)sc2nc3c(cc12)C(=O)CCC3,-6.6,28.2*,2.1,2.0,-0.9,1.4
COc1ccccc1NC(=O)C1=C(C)NC(SCC(=O)c2ccc(C)cc2)=C(C#N)C1c1ccco1 (configuration not stated),x,x,4.5*,x,-2.8,x
CCOc1ccccc1N1CCN(C(=O)c2ccccc2)CC1,2.4,-1.3,-3.5,2.8,-1.2,-1.0
Cc1c(OC(C)C(=O)NCCN2CCOCC2)ccc2c(-c3ccccc3)cc(=O)oc12 (configuration not stated),1.7,5.1,-0.6,-0.2,1.2,-15.6
CCn1c(-c2cccnc2)n[nH]c1=S,1.1,0.1,-1.9,-0.1,-3.8,0.1
CN1CCN(C(=O)c2ccc(S(=O)(=O)Nc3ccccc3)cc2)CC1,1.0,25.3*,x,5.0,x,1.7
CC1(C)Oc2ccc3ccc(=O)oc3c2/C(=C/NNC(N)=O)C1=O,4.0,0.7,-3.1,5.8,0.8,0.1
CCOc1ccc(C(=O)c2ccccc2C(=O)O)cc1OCC,1.0,2.9,-0.9,-0.4,0.4,1.4
Cc1cc(Nc2cc(F)ccc2C)n2nc(C)nc2n1,13.9,-6.7,0.2,-8.1,5.5,-6.6
O=C(CN1c2cccc3cccc(c23)S1(=O)=O)NC1CCCCC1,0.3,29.5*,x,5.8,x,7.2
Oc1ccc(NCc2ccccc2OCc2ccccc2F)cc1,11.0,31.4*,-6.3,4.1,-4.6,4.1
Cc1c(O)c(CN(C)C)cc2c1oc(=O)c1ccccc12,7.8,0.4,-1.3,1.4,11.0*,1.5
COc1ccc(/C=N\NC(=O)c2cc(O)c(O)c(O)c2)cc1CN1CCN(c2ccc(F)cc2)CC1,12.9,30.5*,-3.1,-6.3,-4.5,-6.3
C=CCN(c1ccccc1)S(=O)(=O)c1cccc(C(=O)Nc2nnc(SCC)s2)c1,-0.4,34.5*,-4.1,10.9,-3.2,3.7
COC(=O)c1ccc2[nH]c([C@H](C)O)c([C@H](C)O)c2c1,1.9,6.5,4.7*,0.2,4.9,-6.6
SMILES,PAFAH1B3 inh,pPAFAH inh,IMP-1 inh,PAFAH1B2 FP inh,VIM-2 inh,PAFAH2 inh
CCc1ccc(/C=C2\SC(=S)N(CCCC(=O)Nc3ccccc3C(=O)O)C2=O)cc1,-2.2,-4.1,-0.6,55.0*,-2.1,30.7*
Clc1ccc(SCCn2ccnc2)cc1,7.4,0.3,-1.9,35.1*,-1.7,0.6
COC(=O)c1ccc(Nc2cc(C)nc3nc(C)nn23)cc1,3.8,4.1,1.6,-1.0,7.2,5.8
CCCSc1nnc(NC(=O)CSc2sc3c(O)cc(=O)[nH]c3c2C#N)s1,14.7,42.8*,-4.0,15.9,-1.8,37.5*
CCc1c(C)c(C#N)c2nc3ccccc3n2c1NCCN(C)C,5.5,3.3,-3.5,3.8,5.8,1.6
COc1ccc(C2CC(c3ccccc3)=NN2c2ccc(N)cc2)cc1 (configuration not stated),-1.9,25.8*,-2.0,6.0,-5.3,5.3
CCC1C/C(=C/c2ccco2)C(=O)/C(=C/c2ccco2)C1 (configuration not stated),x,36.7*,1.5,x,0.3,x
CC1CCN(c2ccc(C(=O)O)cc2NS(=O)(=O)c2ccc(Br)cc2)CC1,7.1,3.4,-2.0,28.2*,3.9,10.5
O=c1c(-c2ccc(O)cc2)coc2cc(O)ccc12,10.8,-0.8,x,2.4,x,-5.0
CSc1oc(-c2ccco2)nc1S(=O)(=O)c1ccc(Br)cc1,-2.2,3.5,-2.3,2.0,-2.2,3.1
CCN(CC)C(=O)[C@H]1CC(CC(=O)NC/C=C(\C)CCC=C(C)C)C(=O)N2CCc3c([nH]c4ccccc34)[C@]12C (some centres not stated),10.0,27.5*,x,4.3,x,-3.0
CN(CC(=O)Nc1ccc(F)c(F)c1F)C(=O)c1cc(S(=O)(=O)N(C)C)ccc1N1CCCC1,-1.5,x,x,0.7,x,1.8
COc1ccc(S(=O)(=O)Oc2cccc(/C=N/N=C3/NC(=O)C(CC(=O)O)S3)c2)cc1 (configuration not stated),9.5,6.4,-0.3,28.4*,2.9,5.3
CCOCc1c(C(=O)NCc2ccccc2CN2CCCC2)oc2ccccc12,1.5,1.0,x,5.5,x,-0.1
S=c1[nH]nc(Cc2ccc(Br)cc2)n1/N=C/c1ccc(Cl)cc1,12.9,7.2,-4.0,34.3*,-6.4,-1.6
CCN1C(=O)/C(=C/C=C2\N(CC)c3cc(S(=O)(=O)N(C)C)ccc3N2c2ccccc2)SC1=S,+,-56.6,-1.6,151.4*,-1.9,-59.1
CCOC(=O)c1cnc2ccc(C)cc2c1N(C)Cc1ccccc1,-4.3,25.4*,0.5,3.8,-4.1,-6.3
